Screening data (PubChem BioAssay)
An excerpt weighted towards active compounds, which were near 3.2% of everything screened.
BAP1 block – blocks human BAP1 ubiquitin-AMC hydrolysis | Q92560 | recombinant BAP1, Ub-AMC hydrolysis fluorescence kinetic; stronger effect = lower value | activity remaining (% of control), % at 20 µM | 72,000 compounds, 0.48% hits | AID 436;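 active = activity remaining at or below 50% of control, provided the compound also passes the data quality filters; inactive = the rest, including low values that fail the filters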;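 also: 100% = DMSO wells rate and 0% = substrate alone blank rate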
SF-1 act – SF-1 (human) activation; Q13285; CHO-K1 Gal4-SF-1 LBD luciferase reporter; % increase over DMSO SF-1-specific signal; activation, % at 10 µM; 65,000 compounds, 1.9% hits;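 active = activation above the mean activation of all tested compounds plus 3 SD, cut at about 50% in these data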
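System: CHO-K1 cells with Gal4–hSF-1 LBD chimera plus Gal4-driven luciferase; quantity: 4,000 CHO-K1 cells per well; compound: one dose, 10 µM compound, 1% DMSO; times: 20 h compound treatment, 37 °C; measured by: SteadyLite luciferase luminescence; read-out: percent activation versus DMSO; benchmarks: DMSO and mock-transfected background; replicates: one test per compound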
RORa activator – activators of human nuclear receptor RORA; activation, % at 10 µM; CHO-K1 Gal4-RORA LBD luciferase reporter, luminescence; percent increase over mock-subtracted basal signal; AID 560; 65,000 compounds, 1.5% hits; P35398;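 active = activation above the mean of all tested compounds plus 3 SD, cut at about 49% in these data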;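 also: 0% = DMSO-treated RORA cells and 100% = added signal equal to DMSO minus mock-transfected cells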
Target sequence (P35398 whole entry, looked up, the tested form may be a part): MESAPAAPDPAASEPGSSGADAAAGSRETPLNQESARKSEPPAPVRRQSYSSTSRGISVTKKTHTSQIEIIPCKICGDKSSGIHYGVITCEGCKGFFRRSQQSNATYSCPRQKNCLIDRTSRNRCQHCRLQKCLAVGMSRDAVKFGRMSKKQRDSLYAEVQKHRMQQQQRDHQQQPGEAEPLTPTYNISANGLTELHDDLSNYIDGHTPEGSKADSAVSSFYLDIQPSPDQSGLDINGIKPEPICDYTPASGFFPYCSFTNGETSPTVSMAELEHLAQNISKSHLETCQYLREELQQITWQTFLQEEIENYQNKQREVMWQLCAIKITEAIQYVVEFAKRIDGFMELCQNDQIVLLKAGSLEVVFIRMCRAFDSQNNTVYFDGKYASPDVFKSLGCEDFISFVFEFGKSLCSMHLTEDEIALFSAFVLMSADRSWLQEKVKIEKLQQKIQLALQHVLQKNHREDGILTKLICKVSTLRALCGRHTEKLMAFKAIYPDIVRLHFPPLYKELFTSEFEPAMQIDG
E coli RNAP – blocks E. coli RNA polymerase transcription; 62,000 compounds, 0.2% hits; inhibition, %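 (tested at 10 µM)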; P0A8V2; fluorescence transcription assay; in the data active = inhibition above about 20%;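 also: 0% = enzyme without compound and 100% = no enzyme blank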
JNK3 blocker – blocks human JNK3 kinase activity; purified JNK3 kinase activity, HTS; 60,000 compounds, 0.61% hits; AID 746; inhibition, % at 8 µM; in the data active = inhibition above about 17%;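 also: 0% = DMSO and 100% = reference inhibitor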
* hit, by the source's call; x = no result given.

SMILES	BAP1 block	SF-1 act	RORa activator	E coli RNAP	JNK3 blocker
Cc1cnc(C(=O)Nc2nnc(C(C)C)s2)cn1	95	68*	33	3	4
COc1cccc(CN2C(=O)CCC2(C)C(=O)NC2CCCCC2)c1 (stereo not drawn)	85	15	-20	3	2
NC(=O)CSc1nnc(-c2cc3ccccc3o2)n1Cc1ccccc1	73	-10	11	2	-4
O=C(Oc1ccc(-c2ccccc2)cc1)N1CCCCC1	91	72*	86*	2	6
CCOC(=O)N1CCN(c2cc(C)c(C(C)=O)cc2F)CC1	98	-14	15	3	-2
c1cn2cc(CSC3CCCCC3)nc2s1	103	60*	30	8	6
Cc1ccc(C(=O)Nc2nc3ccccc3n2CCN2CCCC2)cc1	96	38	62*	3	7
Cc1cccnc1NC(=O)Nc1ccc(F)cc1	101	98*	46	4	10
COc1cc(C(=O)NCc2nnc(SCC(=O)Nc3cccc(C)c3)o2)cc(OC)c1OC	123	5	-16	7	x
CN1/C(=C\C(=O)c2cccs2)Sc2ccccc21	76	34	28	5	-7
O=C(CN1CCCC(O)C1)N1c2ccccc2Sc2ccc(C(F)(F)F)cc21 (stereo not drawn)	90	-5	4	-1	-5
COc1ccc(-c2c3c([nH]c(=S)c2C#N)CCC3)cc1	x	-8	-8	1	46*
Cc1ccc2[nH]c3c(c2c1)CCC3=O	158	-4	-3	9	2
Oc1ccc(Cl)cc1CNc1ccc(Br)cn1	100	89*	33	4	6
COc1ccccc1NC(=O)CN1C(=O)NC(CC(C)C)C1=O (stereo not drawn)	107	0	1	3	5
CCCc1cc(C(=O)NC2CCCC2)no1	100	29	61*	-4	0
Cc1cc2n(n1)C(c1ccccc1)Nc1ccccc1-2 (stereo not drawn)	60	8	-18	6	-1
CN1CCN(c2ccc(C(=O)c3ccc(F)cc3)cc2)CC1	78	38	61*	2	2
Cc1ccc2nc(C3CCN(CC(=O)Nc4ccc5c(c4)OCCO5)CC3)[nH]c2c1	98	-11	-6	2	9
CCOc1ccc(-c2nnc(-c3cccs3)o2)cc1OCC	275	17	53*	1	4
O=C(Nn1cnc2ccccc2c1=O)c1ccccc1Cl	90	65*	37	4	-3
Cc1cc(C)nc(SCC(=O)OCN2C(=O)c3ccccc3C2=O)n1	x	-7	-8	-1	x
O=C(Nc1ccc2nc(-c3ccc(Br)o3)[nH]c2c1)c1cccs1	75	6	62*	x	-8
COCCCn1cnc2oc3nc4ccccc4nc3c2c1=O	x	34	50*	-5	-2
Oc1ccccc1-c1cc(-c2ccc3c(c2)OCCO3)n[nH]1	x	36	55*	4	x
SMILES	BAP1 block	SF-1 act	RORa activator	E coli RNAP	JNK3 blocker
O=C(NCc1ccc2c(c1)OCO2)c1cnc2n(c1=O)CCS2	104	-5	4	11	-6
Oc1[nH]c2ccccc2c1/C=N/c1nccs1	81	38	39	11	27*
O=c1c2ccccc2nnn1CSc1nnc2ccccn12	110	78*	23	4	-2
Cc1cccc(C(=O)NCc2nnc(SCC(=O)N3CCN(c4ccccc4)CC3)n2C)c1	113	6	-8	8	-7
CCCc1ccc(OCc2ccc(C(=O)N3CCN(c4ccccn4)CC3)o2)c(OC)c1	99	5	50*	7	3
Cc1ccccc1-c1nc2cc(N)ccc2o1	110	58*	41	5	-1
CCOC(=O)c1cc(NC(=O)c2ccc([N+](=O)[O-])cc2)cc(NC(=O)c2ccc([N+](=O)[O-])cc2)c1	65	x	x	x	x
O=C(NCCn1ccc2ccccc21)c1ccc2c(c1)OCO2	86	72*	76*	8	-7
Cc1ccc(-c2nnc(N3CCN(C(=O)c4ccco4)CC3)c3ccccc23)cc1	90	-17	-5	10	-7
CC1CC1C(=O)OCc1cc(=O)n2cc(Br)ccc2n1 (stereo not drawn)	85	55*	32	12	-3
Cc1cc(NC(=O)c2ccc3c(c2)OCCO3)no1	114	-51	-59	5	-3
O=C(CCCn1c(=S)[nH]c2ccccc2c1=O)NCc1ccco1	107	7	1	12	19*
Oc1c(C(c2cccs2)N2CCC3(CC2)OCCO3)sc2ncnn12 (stereo not drawn)	87	18	34	4	3
O=C(CSc1ccccc1)Nc1ccccc1N1CCOCC1	111	-10	-8	-1	12
CCOC(=O)C1=C(C)OC(N)=C(C#N)C1c1cc2ccccc2nc1N1CCCCC1 (stereo not drawn)	150	0	-8	3	22*
CCn1c(SCC(N)=O)nnc1-c1ccco1	110	-3	-1	11	0
Cc1cccc(-c2nnc(-c3ccccc3)o2)c1	103	60*	46	2	-3
CCCCc1c(C)c2ccc(OCC(C)=O)cc2oc1=O	113	74*	20	-11	2
CC1CCN(C(=O)CSc2nnc(Cc3cccn3C)n2-c2ccc(F)cc2)CC1	97	28	20	10	3
CCOc1ccc2nc(NC(=O)C(CCSC)NS(=O)(=O)c3cccs3)sc2c1 (stereo not drawn)	50	1	-9	3	x
COc1cccc(-n2nc(C(=O)Nc3ccc4c(c3)OCO4)c3ccccc3c2=O)c1	72	14	-18	4	0
CCOC(=O)c1c(C)[nH]c(C)c1C(=O)CSc1nnnn1-c1ccccc1	98	-14	-25	7	x
Cc1cc(NCCOCCO)n2ncc(-c3ccc(Cl)cc3)c2n1	98	9	89*	x	-2
O=C(Nc1ccccc1)OCC1CCCN2CCCCC12 (stereo not drawn)	x	x	x	4	x
CNc1oc(-c2ccc(OCc3ccccc3)cc2)nc1C#N	x	58*	27	5	5
SMILES	BAP1 block	SF-1 act	RORa activator	E coli RNAP	JNK3 blocker
CC(C)c1ccc2oc(-c3cc(N)ccc3O)nc2c1	81	-60	-41	3	1
N#Cc1c(NC(=O)CSc2ncnc3c2cnn3-c2ccccc2Cl)sc2c1CCCC2	49*	-7	-6	5	8
CC(Sc1nc(N2CCOCC2)nc(N2CCOCC2)n1)C(=O)Nc1ccccc1 (stereo not drawn)	x	3	-24	8	x
NCCc1ccc(O)c(O)c1	92	x	x	x	x
CCCCCCCCCCCCCCC[C@H](O)[C@H](N)CO	47*	x	x	x	x
c1ccc2c(c1)Cc1cc(CN3CCOCC3)ccc1-2	93	28	68*	6	-5
Cc1c(C(=O)Nc2ccccn2)oc2ccccc12	x	69*	40	7	-1
Cc1ccc(C(=O)CSC2=C(C#N)C(c3ccco3)C3=C(CCCC3=O)N2)cc1 (stereo not drawn)	66	-2	17	4	8
c1ccc(N2CCN(c3nc4cc5c(cc4s3)OCCO5)CC2)cc1	84	61*	77*	8	-9
